Measured values reported in PubChem BioAssay.
Active and inactive are the calls of the source.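 Rule for the calls, unless noted: active = a full or partial loss of lipid-probe fluorescence in the fish gall bladder, intestine or both, judged by eye; inactive = no fluorescence loss, or compound toxic to the fish.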

Assays:
[1] = inhibitors of TNFa-induced NFkB p65 translocation, primary screen, imaging, HUVEC, MLSMR starter and 10KST1 sets (AID 438;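 active = inhibition above 20% together with a positive visual image hit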;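 note: compound added about 3h40 before a 20 min TNFalpha stimulation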;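 for inhibition: signal is the nuclear over cytoplasmic p65 intensity ratio per well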); settings: HUVEC TNFa-induced p65 nuclear translocation; cell count: measured here: nuclei count (cytotoxicity indicator), at 2.08 µM; inhibition: at 2 µM, stronger effect = higher value, 0% TNFa-plus-vehicle, 100% no-TNFa wells
[2] = endothelial E-selectin expression blockers – imaging, HUVEC, immunofluorescence, MLSMR starter and 10KST1 sets, primary screen (AID 487;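 active = visually confirmed hit in the image check and inhibition above 20%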;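 for inhibition: signal is fraction of cell area covered by stained E-selectin grains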;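 for nuclei count: 100% = median nuclei count of all wells on the same plate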); settings: HUVEC TNFalpha-induced E-selectin immunofluorescence imaging, at 2 µM; inhibition: stronger effect = higher value; nuclei count: measured here: cell number, toxicity
[3] = Primary imaging screen for DUSP6 inhibitors that restore phospho-Erk in transfected HeLa cells, chemical complementation (AID 609;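 active = compounds giving at least 50% inhibition in the cell-based MKP-3 phosphatase rescue imaging test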;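 for inhibition: phospho-Erk level distribution per well compared with pooled transfected vehicle control wells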); settings: HeLa MKP-3 transfected, phospho-Erk imaging KS statistic, at 10 µM, cells stimulated with TPA for 15 min
[4] = biological target: Dual specificity protein phosphatase 6 (Homo sapiens) (UniProt Q16828); test: as above; settings: HeLa MKP-3 transfected, phospho-Erk imaging KS statistic; at 10 µM; stronger effect = higher value; cells stimulated with TPA for 15 min
[5] = biological target: Voltage-gated potassium channel subunit beta-2 (Rattus norvegicus) (UniProt P62483); test: inhibitors of rat Kvbeta2 reductase activity – biochemical, NADPH fluorescence, primary screen (AID 622;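 active = fluorescence slope higher than the sample average by over 3 SD, cut at about -0.22 in these data, passing the limit was not always enough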;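 note: slope of raw intensity against log time taken from 70 to 1610 s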); settings: recombinant KvBeta, 4-cyanobenzaldehyde reduction, at 10 µM, stronger effect = higher value
[6] = biological target: Voltage-gated potassium channel subunit beta-2 (Rattus norvegicus) (UniProt P62483); test: enhancers of rat Kvbeta2 NADPH turnover – biochemical, NADPH fluorescence, primary screen (AID 623;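 active = NADPH fluorescence slope more negative than the mean of all samples by about 3 SD, 99.7% confidence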;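 note: fluorescence intensity change per second fitted from 20 to 320 s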); settings: Recombinant KvBeta, NADPH fluorescence decrease slope, 10 min; at 10 µM; stronger effect = lower value
[7] = biological target: Alpha-2C adrenergic receptor (Homo sapiens) (UniProt P18825); test: compounds altering alpha2C-coupled GIRK flux – cell-based, HEK293 alpha2C/GIRK1/2, thallium flux, primary screen (AID 624;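 active = fluorescence slope after compound addition differing from the mean of all screened samples at 99.7% confidence, in either direction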;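 note: slope of fluorescence ratio to pre-addition baseline per second over 15 to 24 s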); settings: thallium flux BTC fluorescence, at 10 µM, actives lie on both sides
[8] = inhibitors of larval lipid processing in zebrafish, primary screen, whole organism, PED6 fluorescence, gall bladder and intestine (AID 686); settings: Zebrafish larvae PED6 lipid processing, fluorescence scoring; screened at 20 µM (by protocol);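 note: larvae 5 to 7 days old with five fish per well; signal comes from phospholipase A2 cleavage of quenched PED6 carried via bile; overnight exposure to compound and PED6 before scoring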
Outline: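 Test system – live zebrafish larvae aged 5-7 days, whole organism · Buffer or medium – E3 fish medium · Reagent – quenched phospholipase substrate PED6, 100 nM final, ingested by larvae · Doses – 20 µM single dose · Incubation – overnight compound and PED6 incubation · Technique – visual fluorescence microscopy scoring of gall bladder, gut · Read-out basis – visual per-well fluorescence inhibition score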

[9] = loss of swimming-algae plug formation – whole organism, Chlamydomonas reinhardtii, WT vs cilia-less mutant, absorbance, 96-well, primary screen (AID 463189;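 active = inhibition at or above 50% relative to wild type and mutant plate controls; inactive = inhibition below 50%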;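 note: 0% = wild type cc124 cells in DMSO and 100% = ciliumless bld1 mutant cells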); settings: Chlamydomonas reinhardtii gravitaxis, OD600 absorbance, 2 days; at 10 µM; stronger effect = higher value
[10] = measured here: cell density z-score
[11] = measured here: nuclear c-Myc green intensity z-score
[12] = measured here: nuclear pErk red intensity z-score, stronger effect = higher value

Alpha-2C adrenergic receptor (Homo sapiens), sequence (P18825 whole entry, looked up): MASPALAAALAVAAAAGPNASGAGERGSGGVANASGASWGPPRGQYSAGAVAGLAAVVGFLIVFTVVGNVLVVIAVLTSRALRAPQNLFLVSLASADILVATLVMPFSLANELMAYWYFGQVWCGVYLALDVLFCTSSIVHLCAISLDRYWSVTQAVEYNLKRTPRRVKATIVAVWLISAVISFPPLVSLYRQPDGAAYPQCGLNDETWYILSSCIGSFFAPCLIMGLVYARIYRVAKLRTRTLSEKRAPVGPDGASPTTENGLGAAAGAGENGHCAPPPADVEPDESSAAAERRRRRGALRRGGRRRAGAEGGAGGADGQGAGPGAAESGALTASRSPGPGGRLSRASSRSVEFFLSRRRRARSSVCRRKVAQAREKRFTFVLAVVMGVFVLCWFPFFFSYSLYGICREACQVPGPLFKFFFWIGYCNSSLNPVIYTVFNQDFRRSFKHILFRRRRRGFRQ
Voltage-gated potassium channel subunit beta-2 (Rattus norvegicus), sequence (P62483 whole entry, looked up): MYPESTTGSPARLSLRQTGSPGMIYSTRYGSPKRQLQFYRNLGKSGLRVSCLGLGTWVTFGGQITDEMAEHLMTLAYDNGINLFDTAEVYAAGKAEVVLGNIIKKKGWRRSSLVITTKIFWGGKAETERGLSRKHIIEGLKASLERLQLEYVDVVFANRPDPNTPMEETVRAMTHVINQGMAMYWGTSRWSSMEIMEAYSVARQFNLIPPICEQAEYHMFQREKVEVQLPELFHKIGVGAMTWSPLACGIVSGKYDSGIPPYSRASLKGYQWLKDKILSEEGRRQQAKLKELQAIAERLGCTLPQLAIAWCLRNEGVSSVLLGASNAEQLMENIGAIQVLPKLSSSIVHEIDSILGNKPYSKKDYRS
Dual specificity protein phosphatase 6 (Homo sapiens), sequence (Q16828 whole entry, looked up): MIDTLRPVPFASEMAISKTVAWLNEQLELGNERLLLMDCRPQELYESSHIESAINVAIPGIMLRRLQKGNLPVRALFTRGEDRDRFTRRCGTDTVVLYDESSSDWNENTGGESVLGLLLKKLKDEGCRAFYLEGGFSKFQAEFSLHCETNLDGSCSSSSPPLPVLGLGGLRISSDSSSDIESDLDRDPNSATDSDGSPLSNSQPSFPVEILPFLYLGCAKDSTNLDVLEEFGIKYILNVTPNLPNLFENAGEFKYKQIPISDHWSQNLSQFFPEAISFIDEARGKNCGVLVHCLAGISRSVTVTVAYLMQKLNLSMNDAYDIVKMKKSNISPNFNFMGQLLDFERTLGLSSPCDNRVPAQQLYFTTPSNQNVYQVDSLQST

Structure (SMILES)	cell count [1]	inhibition [1]	inhibition [2]	nuclei count [2] [%]	z-score [3, 10]	z-score [3, 11]	z-score [3, 12]	inhibition [4]	fluorescence slope [5]	NADPH fluorescence slope [6]	slope [7]	outcome [8]	inhibition [9]
O=C(O)C1CCCCN1S(=O)(=O)c1cccc2nsnc12 (centres undefined)	488	9.4% (inactive)	-8.1% (inactive)	93.9	-0.854	0.334	-0.543	-6.06% (inactive)	-0.498 (inactive)	-3.9e-05 (inactive)	0.0076 (inactive)	inactive	-16.5% (inactive)
COc1ccc(Nc2oc(-c3cccs3)nc2C#N)cc1	383	2.9% (inactive)	-134% (inactive)	142	1.97	-0.949	-1.32	15% (inactive)	-0.352 (inactive)	-1.7e-05 (inactive)	0.00524 (inactive)	inactive	16% (inactive)
CC1(C)CC(=O)c2cc(C(=O)N3CCCC(C)(C)C3)c(=O)n(-c3ccccc3)c2C1	523	-8% (inactive)	-71.4% (inactive)	121	0.578	0.18	1.1	7.48% (inactive)	-0.48 (inactive)	-0.000165 (inactive)	0.00502 (inactive)	inactive	31.5% (inactive)
COC(=O)c1n[nH]c2ccccc12	323	0.5% (inactive)	-157% (inactive)	119	-0.132	0.244	-1.14	-0.624% (inactive)	-0.287 (inactive)	-1.1e-05 (inactive)	0.00523 (inactive)	inactive	17.4% (inactive)
Cc1nc(SCC(N)=O)[nH]c(=O)c1Cc1ccc(OC(C)C)cc1	585	5.2% (inactive)	22.1% (inactive)	150	-0.515	0.503	0.0528	3.5% (inactive)	-0.331 (inactive)	2.9e-05 (inactive)	0.00497 (inactive)	inactive	-1.58% (inactive)
O=S1CCCSC1c1cccnc1 (centres undefined)	524	-10.3% (inactive)	-190% (inactive)	144	1.86	-0.668	-1.2	13.9% (inactive)	-0.507 (inactive)	-1.9e-05 (inactive)	0.00681 (inactive)	inactive	2.49% (inactive)
CCCOc1ccc(CSC(CC(=O)O)C(=O)O)cc1 (centres undefined)	542	1.4% (inactive)	-21% (inactive)	124	1.34	-1.26	-1.51	-3.5% (inactive)	-0.332 (inactive)	1.3e-05 (inactive)	0.00503 (inactive)	inactive	15.7% (inactive)
Cc1cc(C)c2nc(SCCC#N)nc(C)c2c1	635	-4.4% (inactive)	9.3% (inactive)	157	0.288	-0.415	1	-2.91% (inactive)	-0.508 (inactive)	-6.6e-05 (inactive)	0.00476 (inactive)	inactive	4.11% (inactive)
COc1ccc(OC)c(C(O)c2coc3ccc(O)c(CN4CCOCC4)c23)c1 (centres undefined)	395	-2.4% (inactive)	-6.2% (inactive)	142	-0.303	0.452	0.346	1.42% (inactive)	-0.45 (inactive)	-6.9e-05 (inactive)	0.00476 (inactive)	inactive	36.3% (inactive)
Cc1cccn2c(=O)c3cc(C#N)c(=N)n(Cc4ccncc4)c3nc12	604	-18.3% (inactive)	-96.5% (inactive)	165	0.463	-1.24	0.303	-4.27% (inactive)	-0.479 (inactive)	-4.2e-05 (inactive)	0.00367 (inactive)	inactive	-9.33% (inactive)
CC(=O)Nc1cc2c(cc1Br)OCCO2	524	-18.7% (inactive)	-80.8% (inactive)	169	-0.0183	1.62	-0.826	16.1% (inactive)	-0.519 (inactive)	-3.4e-05 (inactive)	0.00516 (inactive)	inactive	33.1% (inactive)
Cn1c(=O)c2c3c(sc2n2c(SCC(N)=O)nnc12)CC(C(C)(C)C)CC3 (centres undefined)	508	-9.7% (inactive)	-30% (inactive)	91.7	1.25	-0.417	0.675	3.56% (inactive)	-0.371 (inactive)	6.2e-07 (inactive)	0.00521 (inactive)	inactive	92.5% (active)
CCOC(=O)c1ccc(NC(=O)CCC(CC)C(=O)O)cc1 (centres undefined)	402	-23.7% (inactive)	-228% (inactive)	167	1.04	-1.56	-0.382	27.7% (inactive)	-0.349 (inactive)	-9.3e-06 (inactive)	0.00545 (inactive)	inactive	-1.41% (inactive)
